Source: paper PMC3288537 (ACS Chemical Biology, 2011)

Legend:
[1] = target: T1, MKP-3 (Homo sapiens, UniProt Q16828); experiment: Dose-response OMFP phosphatase assay, MKP-3; type: biochemical; conditions: read-out: IC50 MKP-3; OMFP substrate
T1 sequence (Q16828 1-381): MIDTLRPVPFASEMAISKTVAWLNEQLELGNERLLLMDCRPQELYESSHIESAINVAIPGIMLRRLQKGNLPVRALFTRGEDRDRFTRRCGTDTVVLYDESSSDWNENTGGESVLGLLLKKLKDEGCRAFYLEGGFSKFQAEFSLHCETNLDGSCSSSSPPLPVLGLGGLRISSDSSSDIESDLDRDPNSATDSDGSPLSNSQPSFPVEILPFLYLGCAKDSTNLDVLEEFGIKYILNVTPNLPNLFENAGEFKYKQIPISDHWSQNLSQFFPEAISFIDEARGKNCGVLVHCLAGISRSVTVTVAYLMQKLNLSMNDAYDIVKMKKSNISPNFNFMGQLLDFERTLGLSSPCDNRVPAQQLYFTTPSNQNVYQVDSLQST

[2] = target: VHR (Homo sapiens, UniProt P51452); experiment: Dose-response OMFP phosphatase assay, VHR; type: biochemical; conditions: read-out: IC50 VHR; OMFP substrate
VHR, sequence (P51452 whole entry, species assumed): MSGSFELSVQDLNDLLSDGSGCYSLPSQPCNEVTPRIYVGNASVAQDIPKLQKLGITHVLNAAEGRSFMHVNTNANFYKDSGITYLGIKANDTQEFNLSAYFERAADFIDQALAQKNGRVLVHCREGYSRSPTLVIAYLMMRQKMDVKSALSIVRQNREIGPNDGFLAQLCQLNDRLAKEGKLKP

[3] = target: T2, STEP (Homo sapiens, UniProt P54829); experiment: Dose-response OMFP phosphatase assay, STEP; type: biochemical; conditions: read-out: IC50 STEP; OMFP substrate
T2 sequence (P54829 1-565): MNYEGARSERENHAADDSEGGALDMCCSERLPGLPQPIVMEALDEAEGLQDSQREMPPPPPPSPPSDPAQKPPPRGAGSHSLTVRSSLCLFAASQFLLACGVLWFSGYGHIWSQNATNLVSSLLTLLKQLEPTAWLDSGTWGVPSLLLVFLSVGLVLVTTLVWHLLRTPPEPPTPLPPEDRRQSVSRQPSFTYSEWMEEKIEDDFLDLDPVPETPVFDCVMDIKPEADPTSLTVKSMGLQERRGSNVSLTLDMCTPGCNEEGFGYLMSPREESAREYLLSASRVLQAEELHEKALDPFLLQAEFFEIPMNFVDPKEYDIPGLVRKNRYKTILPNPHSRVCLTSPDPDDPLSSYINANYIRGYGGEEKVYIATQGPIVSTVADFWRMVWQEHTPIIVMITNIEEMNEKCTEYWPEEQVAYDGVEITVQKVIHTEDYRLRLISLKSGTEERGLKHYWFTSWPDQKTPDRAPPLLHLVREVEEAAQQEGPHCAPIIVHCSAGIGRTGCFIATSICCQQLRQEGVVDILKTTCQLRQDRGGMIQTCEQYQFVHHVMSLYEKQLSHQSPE

[4] = target: T3, LYP (Homo sapiens, UniProt Q9Y2R2); experiment: Dose-response OMFP phosphatase assay, LYP; type: biochemical; conditions: read-out: IC50 LYP; OMFP substrate
T3 sequence (Q9Y2R2 1-807): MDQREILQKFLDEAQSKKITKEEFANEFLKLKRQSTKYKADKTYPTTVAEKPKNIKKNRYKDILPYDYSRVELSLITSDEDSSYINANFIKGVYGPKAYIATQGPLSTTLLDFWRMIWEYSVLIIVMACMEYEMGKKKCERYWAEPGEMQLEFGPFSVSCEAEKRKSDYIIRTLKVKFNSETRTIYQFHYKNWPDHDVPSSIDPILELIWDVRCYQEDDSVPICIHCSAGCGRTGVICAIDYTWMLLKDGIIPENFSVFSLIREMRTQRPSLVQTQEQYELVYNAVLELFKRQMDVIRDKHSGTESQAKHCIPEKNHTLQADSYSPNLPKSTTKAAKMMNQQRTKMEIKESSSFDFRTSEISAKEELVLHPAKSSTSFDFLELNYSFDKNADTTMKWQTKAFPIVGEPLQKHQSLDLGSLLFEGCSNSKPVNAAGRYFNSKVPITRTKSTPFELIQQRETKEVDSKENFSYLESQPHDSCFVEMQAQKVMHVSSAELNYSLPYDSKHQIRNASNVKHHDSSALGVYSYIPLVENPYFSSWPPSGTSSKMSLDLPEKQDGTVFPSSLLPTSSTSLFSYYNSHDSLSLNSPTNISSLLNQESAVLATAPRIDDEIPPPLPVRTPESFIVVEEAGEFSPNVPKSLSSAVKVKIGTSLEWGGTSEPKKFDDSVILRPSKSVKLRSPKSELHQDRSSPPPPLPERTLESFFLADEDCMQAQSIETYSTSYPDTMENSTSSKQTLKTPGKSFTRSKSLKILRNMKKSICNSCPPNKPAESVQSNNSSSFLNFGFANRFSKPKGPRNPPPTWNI

[5] = target: T4, HePTP-DM (K105A/T106A double mutant) (Homo sapiens, UniProt P35236, K126A/T127A); experiment: Dose-response OMFP phosphatase assay, HePTP K105A/T106A double mutant; type: biochemical; conditions: read-out: IC50 HePTP-DM
T4 sequence (P35236 22-360 K126A/T127A limits assumed): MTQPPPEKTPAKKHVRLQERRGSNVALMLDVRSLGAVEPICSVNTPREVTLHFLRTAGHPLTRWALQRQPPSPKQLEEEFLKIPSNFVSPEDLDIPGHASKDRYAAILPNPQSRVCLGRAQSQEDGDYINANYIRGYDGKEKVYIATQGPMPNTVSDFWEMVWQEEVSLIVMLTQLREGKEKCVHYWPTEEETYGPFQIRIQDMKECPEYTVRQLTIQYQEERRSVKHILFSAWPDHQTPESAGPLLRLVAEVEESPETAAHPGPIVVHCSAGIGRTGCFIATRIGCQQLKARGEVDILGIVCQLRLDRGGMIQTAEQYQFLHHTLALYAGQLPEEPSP

[6] = tested on: ERK1/2 and p38 phosphorylation in Jurkat TAg T cells; experiment: Immunoblot of pERK1/2, pp38 and pMEK in TCR-stimulated Jurkat TAg T cells; type: cell-based, human
How it was run: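 Jurkat TAg T cells preincubated with test compound or DMSO (0.2% in time course) for 45 min at 37°C, then stimulated with OKT3 at 500 ng mL-1 for 5 min. Cells lysed at once, or washed and held in fresh RPMI 1640 for set times. Immunoblotted for phospho-ERK1/2, p38 and MEK; bands normalised to total protein (time course also to GAPDH). Mean ± SEM; Student's t-test; 3–4 independent experiments.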

[7] = tested on: ERK1/2 and p38 phosphorylation in splenocytes; experiment: Immunoblot of phosphorylation levels in spleen of mice injected i.p.; type: in vivo, C57B6 mice; conditions: mouse spleen, doses and time points used
How it was run: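 C57B6 mice given test compound i.p. at 3 or 5 mg kg-1, or vehicle; spleens taken 3 h or 6 h later (3 mice per dose and time). Spleen sonicated in Tris pH 7.4 buffer with phosphatase and protease inhibitors; 800 × g supernatant used. Blotted for pS473-AKT, pS23-HePTP, pERK1/2 and pp38, normalised to total protein then GAPDH. ANOVA/Tukey or t-test.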

[8] = 4 μM preincubation, before TCR stimulation, stimulated DMSO = 100%
[9] = 4 μM, OKT3 stimulation, DMSO = 100%
[10] = 4 μM, up to 2 h after TCR stimulation
[11] = 40 μM, 45 min preincubation, OKT3 5 min, vs DMSO

O=C(O)c1ccccc1-c1ccc(/C=c2\sc3nc4cc(Br)cnc4n3c2=O)o1 [Compound 1]
IC50 [1]: 5.2 µM | IC50 [2]: 1.9 µM | IC50 [3]: 6.3 µM | IC50 [4]: 1.9 µM | IC50 [5]: 6.6 µM | basal pERK1/2 phosphorylation level [6, 8]: 22.0 ± 2.5% | basal pp38 phosphorylation level [6, 8]: 55.0 ± 5.8% | pERK1/2 level after TCR stimulation [6, 9]: 134.3 ± 4.9% | pp38 level after TCR stimulation [6, 9]: 125.5 ± 4.0% | time course of pERK1/2 levels after stimulation [6, 10]: remained constant up to 1 h after stimulation | time course of pp38 levels after stimulation [6, 10]: remained unchanged | pERK1/2 levels [6, 11]: augmented | pMEK levels (activation of MEK) [6, 11]: unchanged | pp38 levels [6, 11]: augmented | pMEK levels in dose-response ([6]; concentrations as high as 40 μM): not affected | AKT phosphorylation levels [7]: no change | phospho-HePTP (pS23) levels [7]: No changes
